One block for each compound: values may come before it.
Experiments:
[1] = test system: 11 CpAMs-resistant mutant HBC (P25A, P25G, D29L, D29W, T33N, I105F, I105W, I105Y, T109A, V124W, V124F); assay: Degradation of CpAMs-resistant mutant HBC in transfected HepG2 cells; format: cell-based, Hepatitis B virus (HBV); conditions: 18 h, HyT-S7 6, NVR 3-778 3, 3TC 1 μmol/L
Summary of the method: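 HepG2 cells at about 80% confluence were transfected with 0.25 µg plasmid. The pCMV-HBC-derived plasmids carried P25A, P25G, D29A/D29L, D29W, T33N, I105F, I105W, I105Y or T109A; pHBV1.3-derived plasmids carried V124F/V124W. At 6 h post-transfection, medium was replaced with fresh medium or test compound (6 µmol/L) or comparators (1–3 µmol/L) for 18 h. Intracellular core protein was detected by Western blot against a GAPDH/β-actin loading control, with chemiluminescence read-out.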

[2] = test system: HBV DNA replication in HepAD38 cells; assay: In vitro anti-HBV assay in HepAD38 cells; format: cell-based, Hepatitis B virus (HBV); conditions: reduction of HBV DNA by 50% in HepAD38 cells, qPCR, 4 days incubation (Table 2)
Summary of the method: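 HepAD38 cells were plated overnight, then exposed to serially diluted test compound without tetracycline for 4 days. Cytoplasmic HBV core DNA was extracted and quantified by real-time PCR. EC50 is relative to mock-treated controls, calculated by the Reed & Muench method.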

HBV core protein (HBC) = HBV core protein (HBC) (Hepatitis B virus genotype D subtype ayw, UniProt P03146); assay: HBC degradation in HepAD38 cells by Western blot; format: cell-based; conditions: for HBC degradation activity (Western blot): tet-, maximum non-toxic concentration, 72 h
[3] = Cytotoxicity on HepAD38 cells by cytopathic effect; format: cell-based, Human; conditions: human, HepAD38 cells, CC50, reduction of viability of HepAD38 cells by 50%, CPE method (Table 2)
Summary of the method: (§1)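 HepAD38 cells (tetracycline-inducible HBV) were maintained in DMEM with 10% FBS, 1 µg/mL tetracycline and 400 µg/mL G-418. Cells were plated overnight, then given serial dilutions of test compound without tetracycline. Cytotoxicity was read by the cytopathic effect method. CC50 is the concentration cutting viability by 50%, calculated by the Reed & Muench method.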

HepAD38 cells = assay: Cytotoxicity on HepAD38 cells by cytopathic effect; format: cell-based, Human
Summary of the method: as §1

[4] = Hepatitis B virus, HePAD38, 96 h

Compound: Nc1ccn([C@@H]2CS[C@H](CO)O2)c(=O)n1 [3TC, lamivudine]
degradation of 11 mutant types of HBC [1]: neither NVR 3-778 nor 3TC showed any degradation effect

Compound: O=C(COCCNC(=O)C(c1ccccc1)c1ccccc1)NC1CCN(S(=O)(=O)c2cc(C(=O)Nc3cc(F)c(F)c(F)c3)ccc2F)CC1 [HyT-S10, 3-((4-(2-(2-(2,2-Diphenylacetamido)ethoxy)acetamido)piperidin-1-yl)sulfonyl)-4-fluoro-N-(3,4,5-trifluorophenyl)benzamide]
EC50 [2, 4]: 0.26 µM | HBC degradation activity (Western blot) (HBV core protein (HBC)): still retains some degradation activity | CC50 [3]: 20 µM

Compound: O=C(CC1c2ccccc2-c2ccccc21)NCCOCC(=O)NC1CCN(S(=O)(=O)c2cc(C(=O)Nc3cc(F)c(F)c(F)c3)ccc2F)CC1 [HyT-S11, 3-((4-(2-(2-(2-(9H-Fluoren-9-yl)acetamido)ethoxy)acetamido)piperidin-1-yl)sulfonyl)-4-fluoro-N-(3,4,5-trifluorophenyl)benzamide]
EC50 [2, 4]: 0.21 µM | HBC degradation activity (Western blot) (HBV core protein (HBC)): still retains some degradation activity | CC50 [3]: 34.6 µM

Compound: CC(C)Cc1ccc([C@H](C)C(=O)NCCOCC(=O)NC2CCN(S(=O)(=O)c3cc(C(=O)Nc4cc(F)c(F)c(F)c4)ccc3F)CC2)cc1 [HyT-S13, (S)-4-Fluoro-3-((4-(2-(2-(2-(4-isobutylphenyl)propanamido)ethoxy)acetamido)piperidin-1-yl)sulfonyl)-N-(3,4,5-trifluorophenyl)benzamide]
EC50 [2, 4]: 0.59 µM | HBC degradation activity (Western blot) (HBV core protein (HBC)): still retains some degradation activity | CC50 [3]: 11.6 µM

Compound: CC(C)[C@@H]1CC[C@@H](C)C[C@H]1OCC(=O)NCCOCC(=O)NC1CCN(S(=O)(=O)c2cc(C(=O)Nc3cc(F)c(F)c(F)c3)ccc2F)CC1 [HyT-S14, 4-Fluoro-3-((4-(2-(2-(2-(((1R,2S,5R)-2-isopropyl-5-methylcyclohexyl)oxy)acetamido)ethoxy)acetamido)piperidin-1-yl)sulfonyl)-N-(3,4,5-trifluorophenyl)benzamide]
EC50 [2, 4]: 0.29 µM | HBC degradation activity (Western blot) (HBV core protein (HBC)): still retains some degradation activity | CC50 [3]: 11.6 µM

Compound: CC(C)(C)OC(=O)/N=C(\NCCC[C@H](NC(=O)OC(C)(C)C)C(=O)NCCOCC(=O)NC1CCN(S(=O)(=O)c2cc(C(=O)Nc3cc(F)c(F)c(F)c3)ccc2F)CC1)NC(=O)OC(C)(C)C [HyT-S15, 2-Methylpropan-2-yl {[(6E,11S)-18-({1-[(2-fluoro-5-{[(3,4,5-trifluorophenyl)amino]carbonyl}phenyl)dioxo-λ6-sulfanyl]hexahydropyridin-4-yl}amino)-2,2-dimethyl-11-({[(2-methylprop-2-yl)oxy]carbonyl}amino)-4,12,18-trioxo-3,16-dioxa-5,7,13-triazaoctadecan-6-ylidene]amino}methanoate]
EC50 [2, 4]: 0.45 µM | HBC degradation activity (Western blot) (HBV core protein (HBC)): still retains some degradation activity | CC50 [3]: 60 µM | maximum non-toxic concentration by CPE method (HepAD38 cells; HepAD38 cells, concentration used in the degradation test): 20 µmol/L

HBC degradation (Western blot) (HBV core protein (HBC); 20 μmol/L, 24 h): unable to induce degradation of HBC
Compound: NCCOCC(=O)NC1CCN(S(=O)(=O)c2cc(C(=O)Nc3cc(F)c(F)c(F)c3)ccc2F)CC1 [SP-O-7, 3-((4-(2-(2-Aminoethoxy)acetamido)piperidin-1-yl)sulfonyl)-4-fluoro-N-(3,4,5-trifluorophenyl)benzamide]

Compound: N^1-(Bicyclo[2.2.1]hept-2-en-1-ylmethyl)-N^6-(1-((2-fluoro-5-((3,4,5-trifluorophenyl)carbamoyl)phenyl)sulfonyl)piperidin-4-yl)adipamide [HyT-S12]
EC50 [2]: 0.22 µM | CC50 (HepAD38 cells; reduction of viability of HepAD38 cells by 50%, CPE method (Table 2)): 28.8 µM

— paper PMC12138108 (Acta Pharmaceutica Sinica. B, 2025)
